We go through one compound from ChEMBL document CHEMBL4382192, “Discovery of a potent dual ALK and EGFR T790M inhibitor” (Eur J Med Chem, 2017).

In experiment [1] the test system is Fibroblast growth factor receptor 3 (Homo sapiens), P22607 [G697C]. Description: Binding affinity to human partial length FGFR3 G697C mutant (R442 to S771 residues) expressed in bacterial expression system assessed as residual binding level at 1 uM by Kinomescan method relative to control. The gist of the method:
(§1)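 Kinome-wide selectivity panel run by the KINOMEscan method, with the test compound at a single concentration of 1 μM. Wild-type and mutant kinases were profiled in the same screen.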

Experiment [2] concerns the target Discoidin domain-containing receptor 2 (Homo sapiens) (UniProt Q16832). The experiment is described as follows: Binding affinity to wild-type human partial length DDR2 (V555 to E855 residues) expressed in mammalian expression system assessed as residual binding level at 1 uM by Kinomescan method relative to control.
Experiment [3] has as its target BMP-2-inducible protein kinase (Homo sapiens) (UniProt Q9NSY1). Description: Binding affinity to wild-type human partial length BIKE (S34 to N329 residues) expressed in bacterial expression system assessed as residual binding level at 1 uM by Kinomescan method relative to control.
The target in experiment [4] is Protein-tyrosine kinase 2-beta (Homo sapiens) (UniProt Q14289). Description: Binding affinity to wild-type human full length PYK2 (M1 to E967 residues) expressed in bacterial expression system assessed as residual binding level at 1 uM by Kinomescan method relative to control. Summed up: (§2)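 Single-point kinome-wide KINOMEscan binding panel, test compound at 1 μM, run by the provider's standard protocol.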
Chain of Protein-tyrosine kinase 2-beta (Homo sapiens) (Q14289 whole entry, looked up, the tested form may be a part): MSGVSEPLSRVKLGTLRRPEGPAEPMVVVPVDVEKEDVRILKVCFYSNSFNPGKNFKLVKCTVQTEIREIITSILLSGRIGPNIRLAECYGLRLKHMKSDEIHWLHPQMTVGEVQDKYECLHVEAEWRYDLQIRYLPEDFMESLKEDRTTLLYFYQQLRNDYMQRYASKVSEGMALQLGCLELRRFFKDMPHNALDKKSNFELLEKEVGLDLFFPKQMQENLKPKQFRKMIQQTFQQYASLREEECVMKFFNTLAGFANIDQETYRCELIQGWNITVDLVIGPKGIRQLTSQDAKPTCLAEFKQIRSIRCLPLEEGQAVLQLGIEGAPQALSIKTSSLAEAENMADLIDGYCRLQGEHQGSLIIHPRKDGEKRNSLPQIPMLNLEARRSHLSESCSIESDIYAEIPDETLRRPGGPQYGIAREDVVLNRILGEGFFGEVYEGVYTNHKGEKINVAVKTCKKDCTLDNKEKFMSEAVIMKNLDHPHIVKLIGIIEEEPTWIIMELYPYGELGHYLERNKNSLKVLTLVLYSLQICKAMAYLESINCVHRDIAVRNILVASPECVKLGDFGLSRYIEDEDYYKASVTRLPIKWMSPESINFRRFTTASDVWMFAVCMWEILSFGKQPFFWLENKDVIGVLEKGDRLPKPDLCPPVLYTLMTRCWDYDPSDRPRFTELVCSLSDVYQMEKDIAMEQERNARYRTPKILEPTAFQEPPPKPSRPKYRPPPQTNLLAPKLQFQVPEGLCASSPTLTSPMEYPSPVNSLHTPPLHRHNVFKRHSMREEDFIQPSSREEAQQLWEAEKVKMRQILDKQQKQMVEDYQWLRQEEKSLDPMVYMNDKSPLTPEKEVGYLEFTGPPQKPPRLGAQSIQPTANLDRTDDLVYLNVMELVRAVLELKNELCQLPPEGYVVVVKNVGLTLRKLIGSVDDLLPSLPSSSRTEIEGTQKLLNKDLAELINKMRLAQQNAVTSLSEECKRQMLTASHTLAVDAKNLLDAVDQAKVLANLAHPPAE

Experiment [5] addresses Tyrosine-protein kinase Fes/Fps (Homo sapiens) (UniProt P07332). The experiment is described as follows: Binding affinity to wild-type human partial length FES (I527 to R822 residues) expressed in bacterial expression system assessed as residual binding level at 1 uM by Kinomescan method relative to control.
In experiment [6] the target is Serine/threonine-protein kinase OSR1 (Homo sapiens) (UniProt O95747). Description: Binding affinity to wild-type human full length OSR1 (M1 to S527 residues) expressed in mammalian expression system assessed as residual binding level at 1 uM by Kinomescan method relative to control. The gist of the method: as §2
Chain of Serine/threonine-protein kinase OSR1 (Homo sapiens) (O95747 2-527 limits assumed): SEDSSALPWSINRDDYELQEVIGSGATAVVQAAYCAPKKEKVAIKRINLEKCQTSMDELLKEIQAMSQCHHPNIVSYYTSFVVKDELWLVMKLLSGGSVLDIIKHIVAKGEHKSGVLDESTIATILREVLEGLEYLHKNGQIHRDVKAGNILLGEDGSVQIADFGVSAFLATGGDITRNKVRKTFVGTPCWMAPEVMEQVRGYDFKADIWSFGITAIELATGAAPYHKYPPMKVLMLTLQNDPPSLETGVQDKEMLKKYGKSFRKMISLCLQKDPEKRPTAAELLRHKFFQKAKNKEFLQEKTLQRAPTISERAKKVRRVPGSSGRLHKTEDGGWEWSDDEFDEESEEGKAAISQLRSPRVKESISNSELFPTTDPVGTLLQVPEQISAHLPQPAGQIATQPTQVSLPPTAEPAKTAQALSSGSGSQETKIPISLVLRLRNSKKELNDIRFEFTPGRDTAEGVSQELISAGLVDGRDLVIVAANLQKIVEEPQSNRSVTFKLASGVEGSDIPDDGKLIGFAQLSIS
Experiment [7] addresses Protein kinase C eta type (Homo sapiens) (UniProt P24723). The experiment is described as follows: Binding affinity to wild-type human partial length PRKCH (S324 to P683 residues) expressed in bacterial expression system assessed as residual binding level at 1 uM by Kinomescan method relative to control.
Experiment [8] deals with Receptor tyrosine-protein kinase erbB-4 (Homo sapiens, UniProt Q15303). The experiment is described as follows: Inhibition of recombinant N-terminal GST-tagged human ErbB4 cytoplasmic domain expressed in baculovirus expression system by Z-LYTE assay.
For experiment [9], the target named is AP2-associated protein kinase 1 (Homo sapiens) (UniProt Q2M2I8). The experiment is described as follows: Binding affinity to human wild-type AAK1 (G25 to L333 residues) expressed in bacterial expression system assessed as residual binding level at 1 uM by Kinomescan method relative to control.
Experiment [10] concerns Receptor-type tyrosine-protein kinase FLT3 (Homo sapiens), P36888 [D835Y]. The experiment is described as follows: Binding affinity to human partial length FLT3 D835Y mutant (Q580 to Y969 residues) expressed in bacterial expression system assessed as residual binding level at 1 uM by Kinomescan method relative to control. The gist of the method:
as §1

The target of experiment [11] is Serine/threonine-protein kinase Nek3 (Homo sapiens) (UniProt P51956). The experiment is described as follows: Binding affinity to wild-type human full length NEK3 (M1 to R506 residues) expressed in mammalian expression system assessed as residual binding level at 1 uM by Kinomescan method relative to control. The gist of the method: as §2
For experiment [12], the target named is Homeodomain-interacting protein kinase 4 (Homo sapiens) (UniProt Q8NE63). Description: Binding affinity to wild-type human partial length HIPK4 (M1 to V384 residues) expressed in bacterial expression system assessed as residual binding level at 1 uM by Kinomescan method relative to control.
The target in another experiment is Insulin receptor (Homo sapiens, UniProt P06213). Description: Inhibition of recombinant His-tagged human InsR (1011 to 1382 residues) expressed in baculovirus expression system by Z-LYTE assay.
Chain of Insulin receptor (P06213 28-758 limits assumed): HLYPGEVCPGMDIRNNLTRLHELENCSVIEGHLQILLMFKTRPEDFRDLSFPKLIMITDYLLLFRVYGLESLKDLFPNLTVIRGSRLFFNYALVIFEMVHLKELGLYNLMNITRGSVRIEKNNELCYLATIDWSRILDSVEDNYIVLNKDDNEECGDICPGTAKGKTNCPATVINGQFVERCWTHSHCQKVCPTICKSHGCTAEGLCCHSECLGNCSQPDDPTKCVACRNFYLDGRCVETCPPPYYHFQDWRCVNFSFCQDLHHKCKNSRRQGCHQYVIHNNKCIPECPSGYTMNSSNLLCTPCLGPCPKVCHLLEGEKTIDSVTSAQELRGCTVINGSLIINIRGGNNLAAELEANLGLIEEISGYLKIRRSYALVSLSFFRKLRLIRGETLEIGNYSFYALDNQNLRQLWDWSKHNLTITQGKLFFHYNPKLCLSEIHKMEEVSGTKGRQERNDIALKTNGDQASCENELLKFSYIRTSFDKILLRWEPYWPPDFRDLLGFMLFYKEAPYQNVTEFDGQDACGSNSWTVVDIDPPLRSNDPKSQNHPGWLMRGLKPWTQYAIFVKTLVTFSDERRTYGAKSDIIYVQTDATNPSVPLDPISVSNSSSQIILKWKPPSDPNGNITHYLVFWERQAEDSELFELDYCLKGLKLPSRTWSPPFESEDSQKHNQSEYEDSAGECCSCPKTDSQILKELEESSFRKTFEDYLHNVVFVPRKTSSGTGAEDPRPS
Chain of Insulin receptor (P06213 763-1382 limits assumed): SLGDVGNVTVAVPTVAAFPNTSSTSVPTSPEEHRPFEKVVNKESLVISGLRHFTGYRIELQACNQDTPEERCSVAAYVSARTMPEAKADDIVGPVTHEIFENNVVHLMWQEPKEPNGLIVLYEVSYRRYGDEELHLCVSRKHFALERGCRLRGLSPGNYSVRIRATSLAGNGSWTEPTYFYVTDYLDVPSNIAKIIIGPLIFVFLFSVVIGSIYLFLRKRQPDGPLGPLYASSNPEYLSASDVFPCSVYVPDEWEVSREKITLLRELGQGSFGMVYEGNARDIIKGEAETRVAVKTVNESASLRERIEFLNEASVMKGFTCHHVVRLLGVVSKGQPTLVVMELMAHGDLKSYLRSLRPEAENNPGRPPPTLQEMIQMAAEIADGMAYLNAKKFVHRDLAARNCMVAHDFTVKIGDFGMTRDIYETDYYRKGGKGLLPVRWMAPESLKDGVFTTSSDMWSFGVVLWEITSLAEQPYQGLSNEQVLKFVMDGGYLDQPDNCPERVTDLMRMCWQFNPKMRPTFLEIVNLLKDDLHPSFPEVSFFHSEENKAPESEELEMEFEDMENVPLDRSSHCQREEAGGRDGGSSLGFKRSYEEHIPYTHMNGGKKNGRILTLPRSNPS
Experiment [13] concerns the target Serine/threonine-protein kinase PLK1 (Homo sapiens) (UniProt P53350). Description: Binding affinity to wild-type human partial length PLK1 (A33 to F325 residues) expressed in mammalian expression system assessed as residual binding level at 1 uM by Kinomescan method relative to control.
Experiment [14] concerns the target Phosphatidylinositol 4-phosphate 5-kinase type-1 alpha (Homo sapiens) (UniProt Q99755). Description: Binding affinity to wild-type human full length PIP5K1A (M1 to H562 residues) expressed in bacterial expression system assessed as residual binding level at 1 uM by Kinomescan method relative to control.
Experiment [15] deals with Serine/threonine-protein kinase haspin (Homo sapiens) (UniProt Q8TF76). The experiment is described as follows: Binding affinity to wild-type human partial length HASPIN (I452 to K798 residues) expressed in mammalian expression system assessed as residual binding level at 1 uM by Kinomescan method relative to control.
For experiment [16], the system named is Epidermal growth factor receptor (Homo sapiens), P00533 [G719S]. Description: Binding affinity to human partial length EGFR G719S mutant (R669 to V1011 residues) expressed in bacterial expression system assessed as residual binding level at 1 uM by Kinomescan method relative to control. The gist of the method: as §1
For experiment [17], the target named is SRSF protein kinase 1 (Homo sapiens) (UniProt Q96SB4). The experiment is described as follows: Binding affinity to wild-type human full length SRPK1 (M1 to S655 residues) expressed in bacterial expression system assessed as residual binding level at 1 uM by Kinomescan method relative to control. The gist of the method:
as §2

Experiment [18] has as its target Tyrosine-protein kinase ABL1 (Homo sapiens) (UniProt P00519). Description: Binding affinity to wild-type human non-phosphorylated ABL1 (S229 to K512 residues) expressed in mammalian expression system assessed as residual binding level at 1 uM by Kinomescan method relative to control.
Experiment [19] deals with Phosphatidylinositol 3-kinase C2 domain-containing subunit gamma (Homo sapiens) (UniProt O75747). Description: Binding affinity to wild-type human partial length PIK3C2G (M1 to I1446 residues) expressed in mammalian expression system assessed as residual binding level at 1 uM by Kinomescan method relative to control.
In experiment [20] the target is Vascular endothelial growth factor receptor 3 (Homo sapiens) (UniProt P35916). Description: Binding affinity to wild-type human partial length FLT4 (E821 to E1196 residues) expressed in bacterial expression system assessed as residual binding level at 1 uM by Kinomescan method relative to control.
The subject of experiment [21] is Tyrosine-protein kinase ABL1 (Homo sapiens), P00519 [Y253F]. Description: Binding affinity to human phosphorylated ABL1 Y253F mutant (S229 to K512 residues) expressed in mammalian expression system assessed as residual binding level at 1 uM by Kinomescan method relative to control. The gist of the method:
as §1

Experiment [22] deals with Cyclin-dependent kinase-like 3 (Homo sapiens) (UniProt Q8IVW4). Description: Binding affinity to wild-type human partial length CDKL3 (M1 to D327 residues) expressed in bacterial expression system assessed as residual binding level at 1 uM by Kinomescan method relative to control.
Chain of Cyclin-dependent kinase-like 3 (Homo sapiens) (Q8IVW4 whole entry, looked up, the tested form may be a part): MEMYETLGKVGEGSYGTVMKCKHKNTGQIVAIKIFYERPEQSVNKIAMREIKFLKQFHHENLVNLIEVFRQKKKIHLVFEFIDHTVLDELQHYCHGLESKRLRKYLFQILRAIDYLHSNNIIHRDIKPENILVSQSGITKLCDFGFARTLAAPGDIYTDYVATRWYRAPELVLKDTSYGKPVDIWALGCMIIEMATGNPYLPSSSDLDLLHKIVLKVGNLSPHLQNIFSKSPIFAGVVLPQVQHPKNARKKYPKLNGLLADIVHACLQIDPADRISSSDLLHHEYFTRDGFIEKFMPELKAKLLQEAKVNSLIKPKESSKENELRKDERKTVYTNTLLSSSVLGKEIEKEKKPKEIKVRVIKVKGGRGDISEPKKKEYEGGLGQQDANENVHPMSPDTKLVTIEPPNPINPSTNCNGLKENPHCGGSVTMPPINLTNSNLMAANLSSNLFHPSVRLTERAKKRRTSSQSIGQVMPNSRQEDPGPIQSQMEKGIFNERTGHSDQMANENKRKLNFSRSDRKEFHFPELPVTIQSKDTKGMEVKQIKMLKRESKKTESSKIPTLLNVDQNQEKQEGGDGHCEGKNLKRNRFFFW
Experiment [23] deals with Proto-oncogene tyrosine-protein kinase ROS (Homo sapiens) (UniProt P08922). Description: Binding affinity to wild-type human partial length ROS1 (A1921 to N2240 residues) expressed in bacterial expression system assessed as residual binding level at 1 uM by Kinomescan method relative to control.

Chain of SRSF protein kinase 1 (Homo sapiens) (Q96SB4 whole entry, the tested form may be a part): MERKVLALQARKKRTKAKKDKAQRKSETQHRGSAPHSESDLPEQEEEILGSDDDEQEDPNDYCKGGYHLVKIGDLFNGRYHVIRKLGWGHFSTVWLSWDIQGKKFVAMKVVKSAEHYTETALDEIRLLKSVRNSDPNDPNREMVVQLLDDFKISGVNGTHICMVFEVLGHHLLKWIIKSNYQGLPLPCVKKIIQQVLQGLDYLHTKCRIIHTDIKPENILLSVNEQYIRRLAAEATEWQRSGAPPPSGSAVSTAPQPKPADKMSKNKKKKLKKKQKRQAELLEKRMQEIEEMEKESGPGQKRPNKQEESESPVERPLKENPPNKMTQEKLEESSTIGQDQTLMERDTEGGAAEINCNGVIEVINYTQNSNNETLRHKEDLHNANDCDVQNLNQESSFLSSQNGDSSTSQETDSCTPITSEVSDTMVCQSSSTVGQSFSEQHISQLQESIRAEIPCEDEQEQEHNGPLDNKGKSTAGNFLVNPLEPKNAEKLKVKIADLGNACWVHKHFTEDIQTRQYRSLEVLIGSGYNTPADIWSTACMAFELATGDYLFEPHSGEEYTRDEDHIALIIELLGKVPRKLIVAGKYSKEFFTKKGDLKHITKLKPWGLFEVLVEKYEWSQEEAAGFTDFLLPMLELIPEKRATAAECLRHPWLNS
Chain of Fibroblast growth factor receptor 3 (Homo sapiens), P22607 [G697C] (P22607 whole entry G697C, the tested form may be a part): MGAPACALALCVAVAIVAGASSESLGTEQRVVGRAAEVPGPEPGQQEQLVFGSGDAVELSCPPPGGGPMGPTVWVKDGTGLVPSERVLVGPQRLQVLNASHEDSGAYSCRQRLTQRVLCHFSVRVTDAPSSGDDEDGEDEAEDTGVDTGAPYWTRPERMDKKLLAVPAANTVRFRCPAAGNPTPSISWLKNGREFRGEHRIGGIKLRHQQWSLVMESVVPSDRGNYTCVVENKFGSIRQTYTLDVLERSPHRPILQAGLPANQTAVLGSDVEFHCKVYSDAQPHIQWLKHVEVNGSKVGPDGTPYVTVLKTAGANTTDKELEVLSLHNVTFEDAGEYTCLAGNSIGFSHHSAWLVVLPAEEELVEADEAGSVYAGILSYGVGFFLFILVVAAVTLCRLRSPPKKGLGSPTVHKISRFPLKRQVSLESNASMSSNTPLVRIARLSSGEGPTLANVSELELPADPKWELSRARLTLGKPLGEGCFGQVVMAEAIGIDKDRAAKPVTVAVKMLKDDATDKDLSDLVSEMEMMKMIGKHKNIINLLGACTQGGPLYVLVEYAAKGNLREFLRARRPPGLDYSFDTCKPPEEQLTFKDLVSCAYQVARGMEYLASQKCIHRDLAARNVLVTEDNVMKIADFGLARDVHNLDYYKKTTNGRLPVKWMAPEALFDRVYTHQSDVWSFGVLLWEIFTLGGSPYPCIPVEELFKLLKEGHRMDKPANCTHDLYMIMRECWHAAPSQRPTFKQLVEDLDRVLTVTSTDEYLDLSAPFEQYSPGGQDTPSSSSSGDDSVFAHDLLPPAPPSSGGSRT

The term IC50 denotes the midpoint of a concentration-inhibition curve. Take `C=CC(=O)Nc1cc(Nc2ncc(Cl)c(Nc3ccccc3S(=O)(=O)C(C)C)n2)c(OC)cc1N(C)CCN(C)C`: the Activity amounted to 15% in experiment [1]; 77% in experiment [2]; 92% in experiment [3]; 0.5% in experiment [4]; 1.4% in experiment [5]; 16% in experiment [6]. Moreover, the Activity worked out at 100% in [7]; 72% in experiment [9]; 3.6% in experiment [10]; 67% in experiment [11]; 9.4% in experiment [12]; 83% in experiment [13]. For the same compound, the Activity in [14] was found to be 91%; in [15], 100%; in experiment [16], 0%; in [17] it was 28%; in [18], 8.4%; in experiment [19], 69%. For the same compound, the Activity in experiment [20] was 36%; in experiment [21], 2.1%; in experiment [22] it was 66%; in experiment [23] it was 0%. For the same compound, the IC50 in experiment [8] came out at 3 nM; on Insulin receptor, 8 nM.
